Results as given in ChEMBL document CHEMBL4513216, “Probing the Open Global Health Chemical Diversity Library for Multistage-Active Starting Points for Next-Generation Antimalarials” (ACS Infect Dis, 2020).

Assay: Toxicity liver stage against HepG2, at 10uM
Assay type: cell-based
Design: test concentration 10 uM, cell line HepG2-A16-CD81EGFP
Conditions: human, HepG2-A16-CD81EGFP cells; read-out: INHIBITION
Summary of the method: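 Uninfected HepG2-A16-CD81EGFP cells, 3 × 10^3 per well, 1536-well, plated on prespotted compound at 10 μM final, parasite-free screening media added to match infected plates; puromycin 10 μM positive, DMSO 0.5% negative; run in parallel with 48 h PbLuc assay at 37 °C, 5% CO2; viability by CellTiter-Glo luminescence, normalized to controls.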

Row | SMILES | cytotoxicity at 10 µM [%]
1 | O=C(Nc1ccc2c(c1)C(=O)NC2=O)c1ccc(Cl)s1 | -3.96
2 | COc1ccc2[nH]c3c(N(C)CC4OCCO4)ncnc3c2c1 | 36
3 | O=C(NCC(=O)N1CCc2ccccc2C1)c1cnccn1 | -4.81
4 | O=C(NCCS(=O)(=O)N1CCN(c2ncccn2)CC1)c1ccccc1 | -3.28
5 | Cc1nnc(NC(=O)c2c3c(nn2C2CCS(=O)(=O)C2)CCC3)s1 (centres undefined) | -14.2
6 | COCC(C)(O)CNC(=O)c1cc(-c2ccc(F)cc2)nn1C (centres undefined) | -5.1
7 | CCS(=O)(=O)N1CCC2(CCCC(=O)N2C)CC1 | 0.817
8 | Cn1cc(CN2CCO[C@H]3CN(Cc4ccsc4)C[C@H]32)cn1 | -147
9 | Cc1nocc1C(=O)N1CCCC2(CCN(c3ccsc3)C2=O)C1 (centres undefined) | -129
10 | Cc1nc(CN2CCO[C@H]3CN(C(=O)c4cscn4)C[C@H]32)cs1 | -128
11 | CNC(=O)CNC(=O)c1ccc(-c2scnc2C)nc1 | -4.26
12 | O=C(c1ncccn1)N1C[C@@H]2CC[C@H](Oc3cccc(F)c3)[C@@H]2C1 | -27.5
13 | CC(=O)N1CCCC1c1nccnc1Nc1ncccn1 (centres undefined) | -1.2
14 | COc1ccccc1OCC(=O)n1ncc(C#N)c1N | -20
15 | CCS(=O)(=O)NCCNc1c(C#N)cnc2c(C)cc(F)cc12 | -0.453
16 | CCc1nnc(CN2CC(n3cccn3)C2)o1 | -146
17 | OCCN1CCN(Cc2coc(-c3ccccc3Cl)n2)CC1 | -7.57
18 | CN1CCN(C(=O)C2(NC(N)=O)CCCCC2)Cc2ccccc21 | -6.32
19 | CN(CC(=O)N1CCCC1)C(=O)c1cccn1CCc1ccccc1 | 6.99
20 | COc1ccccc1-c1csc(-c2cccc(C(=O)O)c2)n1 | 12.3
21 | CN1CCOC(CNC(=O)CCc2cc(F)ccc2F)C1 (centres undefined) | 2.32
22 | COc1ccc(-c2csc(-c3cccc(C(=O)O)c3)n2)cc1OC | 3.31
23 | Clc1ccc2cccnc2c1CNC1CCc2ncnn2C1 (centres undefined) | -6.53

Row | SMILES | cytotoxicity at 10 µM [%]
24 | CN1CCOC(CNCCCOc2ccc(C#N)cc2)C1 (centres undefined) | 6.91
25 | COC(=O)Cn1ccc(NS(=O)(=O)c2ccc3c(c2)CCC3)n1 | 10.6
26 | Cc1noc(CCNC(=O)NCc2ccc(N3CCCCC3)cc2)n1 | 9.47
27 | O=C(Cc1csc(-c2ccoc2)n1)NCCC(=O)N1CCCCC1 | 9.13
28 | N#Cc1csc(CNCCOc2ccccc2)c1 | 8.35
29 | CN1CCN(C(=O)c2cc(C#N)cs2)c2ccccc2C1 | 10.2
30 | COc1ccc(OC)c(CN(C(=O)c2ccc(C)[nH]c2=O)C2CC2)c1 | -1.59
31 | O=C1CCN(C(=O)C2(c3ccc(F)cc3)CCOCC2)CCN1 | -4.97
32 | O=C(NCCc1ccsc1)c1ccoc1 | -3.3
33 | CCSCCC(C)N(C)C(=O)c1cc(C)on1 (centres undefined) | -7.32
34 | c1ncn(CCNC2CCCN(Cc3noc(C4CC4)n3)C2)n1 (centres undefined) | -2.77
35 | N#CCCN(Cc1cccnc1)C(=O)c1ccc(OCC2CC2)cc1 | -8.17
36 | OC(CN1CCN(CC(F)F)CC1)c1ccc(Br)cc1 (centres undefined) | -9.88
37 | CN(CCCNC(=O)CN1CCS(=O)(=O)CC1)c1ccccc1 | -4.65
38 | CC(C)(C)OC(=O)NCC1CCN(C(=O)c2ccccc2O)C1 (centres undefined) | -3.73
39 | CNC(=O)c1cccc(NC(=O)NCc2ccccc2)c1C | -1.67
40 | Cc1nn(C)c(N2CCOCC2)c1CNCC1CCN(C2CC2)C1 (centres undefined) | -3.32
41 | O=C(NCC(O)COc1cccc(F)c1)C1(c2ccc(F)cc2)CC1 (centres undefined) | 0.884
42 | Cc1nonc1NC(=O)C1SCCc2ccccc21 (centres undefined) | -3
43 | CCc1ccc(C2COCCN2C(=O)Nc2cc(C)on2)o1 (centres undefined) | -4.31
44 | O=C(Nc1nc(-c2ccccc2)ns1)N1CCC(CO)CC1 | 9.11
45 | Cc1nn(C)c(N(C)C)c1CNCc1ccc(Cn2cccn2)cc1 | 3.73
46 | O=C(NC1CCS(=O)(=O)C1)c1sccc1OC(F)F (centres undefined) | -0.699

Row | SMILES | cytotoxicity at 10 µM [%]
47 | CC(C)(O)CN1CCN(C(=O)c2ccn(-c3cccc(F)c3)n2)CC1 | -3.53
48 | CCC(O)CN1CCN(C(=O)c2ccn(-c3cccc(F)c3)n2)CC1 (centres undefined) | -1.65
49 | COc1ccc(-c2nc(CN3CCCS3(=O)=O)co2)cc1 | -6.24
50 | O=S1(=O)CCCN1Cc1coc(-c2ccc(C(F)(F)F)cc2)n1 | -2.04
51 | CN(CCn1nc2ccccn2c1=O)CC(=O)N(C)C1CCCCC1 | -138
52 | COc1c(CNCc2cccnc2N2CCCCC2)c(C)nn1C | -151
53 | CCOCCNC(=O)c1cccc(Cn2nc(C)cc2C)c1 | -7.69
54 | Cc1cc(C(=O)N2CCCC2c2nnc3n2CCCCC3)on1 (centres undefined) | 1.68
55 | CN(C(=O)CNc1ccc(C#N)cc1)C1CCCCC1 | 0.0479
56 | CC(=O)Nc1nc(C(=O)NCCOc2ccccc2)cs1 | 6.11
57 | O=C(NCC1CCCO1)c1csc(Cc2ccccc2)n1 (centres undefined) | -110
58 | Cc1oc(-c2ccccc2)nc1C(=O)NC1=NCCS1 | 1.85
59 | CN1CCCN(CCCNC2CCc3cc4c(cc32)OCCO4)CC1 (centres undefined) | -3.68
60 | CCOc1ccccc1OCC(=O)NCc1ncc(C)c(OC)c1C | 1.09
61 | Cc1cccc2c1C(=O)NC(c1cnc(C3CCC3)s1)N2 (centres undefined) | -3.33
62 | Cc1cc(N2CCCC(OC(=O)CCN3CCCC3=O)C2)nc(C)n1 (centres undefined) | 2.58
63 | Cc1noc(C)c1CCC(=O)N(C)C(C)c1cccs1 (centres undefined) | 7.93
64 | CCOCCN1CCN(CC(O)c2cc(Cl)ccc2Cl)CC1 (centres undefined) | 0.858
65 | CN(c1ccc(CNc2ccc(Cl)cn2)cc1)S(C)(=O)=O | 5.03
66 | Cc1ccc(C(=O)N2CC(C(N)=O)O[C@H](C)C2)c(F)c1 (some centres undefined) | -5.43
67 | COc1cc(Cl)c(NC(=O)NCCn2cccc2)cc1OC | -0.473
68 | O=C(CO)N1CCN(S(=O)(=O)CCCF)CC1 | -0.655
69 | COc1cc(-n2cccc2)c(Cl)cc1C(N)=O | -10.4

Row | SMILES | cytotoxicity at 10 µM [%]
70 | CNC(=O)c1ccc(N(C)C2CCC2)nn1 | 4.49
71 | CSCc1nc(CCNC(=O)C2CCCN(C(C)=O)C2)cs1 (centres undefined) | -4.84
72 | CC(C)n1cnnc1CN(C)Cc1ccoc1 | 3.15
73 | CN(C(=O)c1cnc(N2CCOCC2)nc1)C1Cc2ccccc2C1 | -3.97
74 | NC(=O)CN1CCC(C(=O)NCc2ccc3nonc3c2)CC1 | -0.969
75 | CSc1ncccc1C(=O)N1CCC2(CC1)c1nc[nH]c1CCN2C | 52.6
76 | CC(COc1ccccc1)NCc1nncn1C1CCCCC1 (centres undefined) | -4.23
77 | CO[C@H]1CNC[C@@H]1NC(=O)c1cc(C)nc2ccc(C)cc12 | 1.25
78 | COc1ncccc1C(=O)N1CCc2c(ncnc2N2CCOCC2)C1 | -3.5
79 | CO[C@@H](C(=O)NC1CCOCC1)c1ccccc1 | -2.43
80 | O=C(Cn1ccc2ncccc2c1=O)N1CCCCC1 | -7
81 | O=C(CCc1nc(Cl)n[nH]1)N1CCC2(CCCNC2=O)C1 (centres undefined) | -6.37
82 | Cn1cnnc1CC1CCN(Cc2c(Cl)cncc2Cl)CC1 | -9.42
83 | CN(C)C(=O)N1CCCn2nc(CNC(=O)CCc3cccs3)cc2C1 | -5.04
84 | CC(C)c1cncnc1-c1cc(F)cc2c1OC(CN)C2 (centres undefined) | -4.02
85 | Cc1cccc(C2CCCN(C(=O)CN3C(=O)CCNC3=O)C2)c1 (centres undefined) | -2.56
86 | COC[C@H](C)Nc1cc(C)c2ccc(SC)cc2n1 | 0.466
87 | CC(C)NS(=O)(=O)c1cc(C(=O)O)cc(-c2ccccc2F)c1 | -7.56
88 | FC(F)C(F)(F)COCc1ncnn1-c1ccc2c(c1)OCO2 | -2.82
89 | CCc1nc(C)cc(NC(C)C(=O)Nc2cc(F)ccc2C)n1 (centres undefined) | -4.44
90 | O=c1[nH]ccn1CCCN1CC=C(c2cnn(-c3ccccc3)c2)CC1 | 7.95
91 | Cc1ccc(S(=O)(=O)N2CCN(C)C3(CCC(=O)N(C)CC3)C2)s1 (centres undefined) | 8.63
92 | CCc1ncc(C(=O)N(C)C2Cc3ccccc3C2)cn1 | -1.05

Row | SMILES | cytotoxicity at 10 µM [%]
93 | COCCc1noc(-c2ccc(-c3ccc(N)nc3)nc2)n1 | 2.5
94 | CCC[C@@H]1CN(Cc2cnc3c(S(C)(=O)=O)cnn3c2)C[C@H]1N(C)C | -2.12
95 | CCc1ncc(CN2CCCN(CC3CC3)C(C(C)C)C2)cn1 (centres undefined) | -6.03
96 | CC(C1CCN(Cc2cccc(OC(F)F)c2)CC1)N1CCOCC1 (centres undefined) | -9.2
97 | CCn1cc(S(=O)(=O)N2CCC3(CCCN(CC4CCC4)C3=O)C2)cn1 (centres undefined) | 2.45
98 | COc1ccc(-c2nc3c([nH]2)CCCNC3=O)cc1OC | 26.6
99 | COc1ccc(-c2cn(CCSc3ncn[nH]3)nn2)cn1 | 3.36
100 | O=C(Cn1nc2ccccc2n1)N1CCCC(O)(CO)C1 (centres undefined) | -6.66
101 | CN(CCN1CCCCC1)C(=O)c1cc(CN2CCOCC2)on1 | -22.7
102 | CNc1cc2c(nn1)CCN(C(=O)c1ccc3c(c1)OCO3)C2 | 6.85
103 | CC(NC(=O)NCCS(C)(=O)=O)c1ccc2c(c1)CCC(=O)N2 (centres undefined) | 1.39
104 | Cc1oc(-c2ccco2)nc1CN1CCCC(Cn2cncn2)C1 (centres undefined) | -23.5
105 | O=C(NCC(c1ccccc1)N1CCOCC1)Nc1cn[nH]c1 (centres undefined) | -15.8
106 | COc1ccc(Cl)cc1CS(=O)(=O)CC(=O)N(C)Cc1ccccc1F | 2.53
107 | CCOC(=O)N1CCN(c2nc(N)c3ccccc3n2)CC1 | -5.52
108 | Cn1c2c(ccc1=O)CC(Nc1ncc(F)cn1)CC2 (centres undefined) | -143
109 | CN(C)C[C@@H]1OC[C@H]2CN(Cc3ccoc3)CC[C@H]21 | -131
110 | CC(C)OCc1nn(CC2CC2)c2c1CN(Cc1ccco1)CC2 | -15.4
111 | CNC(=O)CN1CC[C@H]2CN(C(=O)c3ccc(C)cc3)C[C@H]2C1 | -4.06
112 | Cn1cc(CN2CCc3c(nnn3C)C2COCc2ccccc2)cn1 (centres undefined) | -126
113 | Cc1cccc(CN2CCc3nnc(CN4CCCCC4)n3CC2)n1 | -1.45
114 | COCCN1C(=O)[C@@H]2CC[C@H]1CN(C(=O)Cc1c(F)cccc1Cl)C2 | -1.02
